Results on 1 compound are retold here after ChEMBL document CHEMBL4400543, “Identification and Characterization of AES-135, a Hydroxamic Acid-Based HDAC Inhibitor That Prolongs Survival in an Orthotopic Mouse Model of Pancreatic Cancer” (J Med Chem, 2019).

Usually IC50 stands for the concentration that gives 50% inhibition. Usually inhibition stands for the share of the control response that was lost under treatment.

In series [1] the target is Histone deacetylase 3 (Homo sapiens, UniProt O15379). Kind of series: Inhibition of recombinant human HDAC3 expressed in SF9 baculoviral system using FAM-labeled acetylated peptide as substrate by EMSA. The gist of the method:
(§1)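 Full-length recombinant human enzyme from an Sf9 baculovirus system, in 100 mM HEPES pH 7.5 with 25 mM KCl, 0.1% BSA, 0.01% Triton X-100 and 1% DMSO. Final enzyme was 0.5 nM for HDAC3, 60 nM for HDAC6 and 5.0 nM for HDAC8. FAM-acetylated peptide was 1 μM. The read-out was product/(substrate+product) by microfluidic mobility shift, with inhibition set against DMSO and no-enzyme controls (quadruplicate). Compounds were tested at 12 threefold-spaced concentrations, and IC50 came from a four-parameter sigmoid fit.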
On the technique in general: Mobility shift assays separate free from complexed probe on a gel.

For series [2], the target named is T1, Histone deacetylase 8 (Homo sapiens, UniProt Q9BY41).
T1 sequence (Q9BY41 whole entry): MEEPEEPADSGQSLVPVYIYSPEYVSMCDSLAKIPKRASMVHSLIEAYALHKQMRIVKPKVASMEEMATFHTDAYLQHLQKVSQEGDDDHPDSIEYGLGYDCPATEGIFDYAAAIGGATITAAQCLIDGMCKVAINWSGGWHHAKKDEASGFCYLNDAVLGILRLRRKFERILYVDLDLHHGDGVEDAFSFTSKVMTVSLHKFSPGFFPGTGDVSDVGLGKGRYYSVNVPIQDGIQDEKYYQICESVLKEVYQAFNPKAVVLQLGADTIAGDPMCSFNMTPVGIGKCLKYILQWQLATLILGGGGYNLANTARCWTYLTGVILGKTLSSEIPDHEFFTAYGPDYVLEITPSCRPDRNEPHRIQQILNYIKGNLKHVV
Kind of series: Inhibition of recombinant human HDAC8 expressed in SF9 baculoviral system using FAM-labeled acetylated peptide as substrate by EMSA. Put shortly: as §1

Series [3] deals with T2, Histone deacetylase 11 (Homo sapiens, UniProt Q96DB2).
T2 sequence (Q96DB2 whole entry): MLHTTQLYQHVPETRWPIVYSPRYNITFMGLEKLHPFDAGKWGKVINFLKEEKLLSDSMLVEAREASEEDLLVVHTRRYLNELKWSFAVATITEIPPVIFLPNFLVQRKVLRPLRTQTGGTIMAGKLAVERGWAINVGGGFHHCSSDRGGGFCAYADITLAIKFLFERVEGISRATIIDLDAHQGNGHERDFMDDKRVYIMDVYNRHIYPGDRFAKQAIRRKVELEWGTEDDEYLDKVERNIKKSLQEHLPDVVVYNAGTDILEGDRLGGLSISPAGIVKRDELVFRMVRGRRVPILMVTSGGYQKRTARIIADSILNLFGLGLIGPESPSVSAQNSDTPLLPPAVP
Kind of series: Inhibition of recombinant human HDAC11 expressed in SF9 baculoviral system using FAM-labeled acetylated peptide as substrate by EMSA. Put shortly:
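Full-length human HDAC11 (Sf9-expressed), 10 nM final, in 100 mM HEPES pH 7.5, 25 mM KCl, 0.1% BSA, 0.01% Triton X-100, 1% DMSO. FAM-acetylated peptide substrate at 100 μM, mobility-shift read-out. Product/(substrate + product) converted to % inhibition. IC50 from a four-parameter fit; dose-response spans 12 threefold dilutions from 30.0 μM.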

Series [4] concerns the target Protein deacetylase HDAC6 (Homo sapiens) (UniProt Q9UBN7). Briefly: Inhibition of recombinant human HDAC6 expressed in SF9 baculoviral system at 10 uM using FAM-labeled acetylated peptide as substrate by EMSA relative to control. The gist of the method: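 Single-point screen at 10 μM compound, using full-length recombinant human enzyme expressed in Sf9 cells. Buffer was HEPES pH 7.5 with KCl, BSA and Triton X-100, and 1% DMSO. Final enzyme was 0.5 nM for HDAC3, 60 nM for HDAC6 and 5.0 nM for HDAC8, with 1 μM FAM-acetylated peptide. Percent inhibition was derived from the product sum ratio relative to DMSO-only (0%) and no-enzyme (100%) controls.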

Series [5] has as its system MV4-11. Briefly: Cytotoxicity against human MV4-11 cells at 50 uM after 72 hrs by CellTiter-Blue assay. Type of series: functional, cell-based. The gist of the method:
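Cells in 10% FBS medium, 10 000 cells/well, treated 24 h after plating. Twofold dilution series from a 50.0 μM top dose to 0.097656 μM, in triplicate, 0.5% DMSO vehicle. 72 h at 37 °C, 5% CO2. CellTiter-Blue for 1–4 h, fluorescence 560/590 nm. IC50 by nonlinear regression.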
On the technique in general: Alamar Blue is a resazurin reagent that responds to reducing activity.

The subject of series [6] is PC-3. Kind of series: Cytotoxicity against human PC3 cells at 50 uM after 72 hrs by CellTiter-Blue assay. Type of series: functional, cell-based.
The target in series [7] is Signal transducer and activator of transcription 3 (Homo sapiens) (UniProt P40763). Briefly: Inhibition of STAT3 phosphorylation at Y705 residue in human MDA-MB-231 cells up to 30 uM after 5 hrs by Western blot method. In kind it is cell-based. Put shortly: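 Run on 4–15% SDS-PAGE and transferred to PVDF. Primary antibodies 1:1000 overnight at 4 °C, HRP or fluorescent secondary 1:5000, ECL detection, β-actin loading control.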
(In general: In western blotting, separated proteins are transferred to a membrane and probed.)

Series [8] in a line: Drug uptake in NSG mouse serum at 10 mg/kg, ip administered daily for 5 days by HPLC-MS/MS analysis. As to conditions: read-out: Drug uptake. In kind it is ADME, organism-based. Put shortly:
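NSG mice dosed IP once daily for 5 days at 10 or 40 mg/kg, n = 6. Blood collected 5 h after the final injection for serum drug concentration, reported ± SD.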

The nature of series [9]: Cytotoxicity against human Pa02C monolayer cells assessed as reduction in tumor spheroid intensity after 72 hrs by Alamar Blue assay. Type of series: functional, cell-based. The gist of the method: (§2)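 Monolayer proliferation of STR-authenticated, mycoplasma-checked patient-derived PDAC lines and mouse KPC cells. Plated at 2000 cells/well, treated 72 h, read by alamarBlue. At least triplicate, n = 3–5.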

Series [10] relates to Pa03C. Briefly: Cytotoxicity against human Pa03C monolayer cells assessed as reduction in tumor spheroid intensity after 72 hrs by Alamar Blue assay. In kind it is functional, cell-based. The gist of the method:
as §2

Series [11] has as its system Panc1005. Briefly: Cytotoxicity against human Panc 10.05 monolayer cells assessed as reduction in tumor spheroid intensity after 72 hrs by Alamar Blue assay. In kind it is functional, cell-based. The settings on record: Panc1005, 72 h. Put shortly: as §2
The nature of series [12]: Cytotoxicity against human […] cells assessed as reduction in tumor spheroid intensity after 72 hrs by Alamar Blue assay. In kind it is cell-based. The gist of the method:
(§3)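 3D spheroids of patient-derived PDAC cells (tomato red) alone or with CAF19 cells, plus CAF cultures. Imaging read-outs: area is the μ2 of objects above a tomato red intensity threshold; intensity is summed red or green pixel fluorescence after background removal. n = 3–5.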

Series [13] has as its system Panc1005. Kind of series: Cytotoxicity against human Panc 10.05 cells assessed as reduction in tumor spheroid intensity after 72 hrs in presence of human CAF19 cells by Alamar Blue assay. Type of series: functional, cell-based. The settings on record: Panc1005, 72 h. The gist of the method: as §3
In series [14] the target is Signal transducer and activator of transcription 3 (Homo sapiens) (UniProt P40763). Kind of series: Inhibition of STAT3 phosphorylation at S727 residue in human BTSC 100EF cells at 1 to 10 uM after 24 hrs by Western blot method. In kind it is cell-based. The gist of the method:
(§4)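 BTSCs dissociated to single cells and treated with drug or DMSO. Lysed in RIPA buffer with protease inhibitors. 20 μg lysate run on SDS-PAGE and transferred to nitrocellulose. Blocked in 5% milk, primary antibody overnight at 4 °C, then HRP secondary for 1 h.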

The target is the same in series [15]. Kind of series: Inhibition of STAT3 phosphorylation at Y705 residue in human BTSC 147EF cells at 2 uM after 3 to 24 hrs by Western blot method. In kind it is cell-based. The gist of the method: as §4

Molecules are shown by their SMILES. Activity calls are given as the source filed them.

Sequence of Signal transducer and activator of transcription 3 (Homo sapiens) (P40763 whole entry): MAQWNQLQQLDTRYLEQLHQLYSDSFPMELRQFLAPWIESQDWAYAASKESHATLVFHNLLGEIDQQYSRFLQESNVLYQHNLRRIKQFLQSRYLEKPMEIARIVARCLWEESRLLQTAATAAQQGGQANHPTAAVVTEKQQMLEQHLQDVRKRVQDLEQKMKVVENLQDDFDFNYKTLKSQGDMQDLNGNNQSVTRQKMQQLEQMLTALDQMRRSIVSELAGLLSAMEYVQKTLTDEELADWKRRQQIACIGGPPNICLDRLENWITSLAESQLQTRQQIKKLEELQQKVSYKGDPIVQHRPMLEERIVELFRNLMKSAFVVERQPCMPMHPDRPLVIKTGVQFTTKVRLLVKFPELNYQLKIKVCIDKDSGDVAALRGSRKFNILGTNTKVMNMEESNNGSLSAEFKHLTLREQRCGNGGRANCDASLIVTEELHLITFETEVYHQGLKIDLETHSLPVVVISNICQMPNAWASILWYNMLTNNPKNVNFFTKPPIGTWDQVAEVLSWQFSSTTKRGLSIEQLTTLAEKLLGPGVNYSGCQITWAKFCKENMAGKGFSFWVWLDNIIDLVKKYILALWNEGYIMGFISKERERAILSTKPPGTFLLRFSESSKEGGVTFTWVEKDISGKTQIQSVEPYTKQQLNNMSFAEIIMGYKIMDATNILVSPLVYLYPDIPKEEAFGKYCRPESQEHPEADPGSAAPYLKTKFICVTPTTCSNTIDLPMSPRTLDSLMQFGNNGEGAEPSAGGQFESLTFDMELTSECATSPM
Sequence of Histone deacetylase 3 (O15379 whole entry): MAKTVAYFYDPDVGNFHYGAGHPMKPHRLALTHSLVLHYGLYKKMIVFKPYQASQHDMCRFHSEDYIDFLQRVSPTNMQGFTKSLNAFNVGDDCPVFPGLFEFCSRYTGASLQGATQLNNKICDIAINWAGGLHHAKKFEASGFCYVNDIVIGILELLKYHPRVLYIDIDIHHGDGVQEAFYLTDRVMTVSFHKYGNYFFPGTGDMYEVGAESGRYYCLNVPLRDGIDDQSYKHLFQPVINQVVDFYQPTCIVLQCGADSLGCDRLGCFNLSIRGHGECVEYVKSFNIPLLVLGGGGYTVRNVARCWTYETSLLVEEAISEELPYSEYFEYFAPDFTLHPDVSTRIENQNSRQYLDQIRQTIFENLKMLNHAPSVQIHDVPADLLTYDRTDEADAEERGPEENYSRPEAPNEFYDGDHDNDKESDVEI
Sequence of Protein deacetylase HDAC6 (Homo sapiens) (Q9UBN7 whole entry): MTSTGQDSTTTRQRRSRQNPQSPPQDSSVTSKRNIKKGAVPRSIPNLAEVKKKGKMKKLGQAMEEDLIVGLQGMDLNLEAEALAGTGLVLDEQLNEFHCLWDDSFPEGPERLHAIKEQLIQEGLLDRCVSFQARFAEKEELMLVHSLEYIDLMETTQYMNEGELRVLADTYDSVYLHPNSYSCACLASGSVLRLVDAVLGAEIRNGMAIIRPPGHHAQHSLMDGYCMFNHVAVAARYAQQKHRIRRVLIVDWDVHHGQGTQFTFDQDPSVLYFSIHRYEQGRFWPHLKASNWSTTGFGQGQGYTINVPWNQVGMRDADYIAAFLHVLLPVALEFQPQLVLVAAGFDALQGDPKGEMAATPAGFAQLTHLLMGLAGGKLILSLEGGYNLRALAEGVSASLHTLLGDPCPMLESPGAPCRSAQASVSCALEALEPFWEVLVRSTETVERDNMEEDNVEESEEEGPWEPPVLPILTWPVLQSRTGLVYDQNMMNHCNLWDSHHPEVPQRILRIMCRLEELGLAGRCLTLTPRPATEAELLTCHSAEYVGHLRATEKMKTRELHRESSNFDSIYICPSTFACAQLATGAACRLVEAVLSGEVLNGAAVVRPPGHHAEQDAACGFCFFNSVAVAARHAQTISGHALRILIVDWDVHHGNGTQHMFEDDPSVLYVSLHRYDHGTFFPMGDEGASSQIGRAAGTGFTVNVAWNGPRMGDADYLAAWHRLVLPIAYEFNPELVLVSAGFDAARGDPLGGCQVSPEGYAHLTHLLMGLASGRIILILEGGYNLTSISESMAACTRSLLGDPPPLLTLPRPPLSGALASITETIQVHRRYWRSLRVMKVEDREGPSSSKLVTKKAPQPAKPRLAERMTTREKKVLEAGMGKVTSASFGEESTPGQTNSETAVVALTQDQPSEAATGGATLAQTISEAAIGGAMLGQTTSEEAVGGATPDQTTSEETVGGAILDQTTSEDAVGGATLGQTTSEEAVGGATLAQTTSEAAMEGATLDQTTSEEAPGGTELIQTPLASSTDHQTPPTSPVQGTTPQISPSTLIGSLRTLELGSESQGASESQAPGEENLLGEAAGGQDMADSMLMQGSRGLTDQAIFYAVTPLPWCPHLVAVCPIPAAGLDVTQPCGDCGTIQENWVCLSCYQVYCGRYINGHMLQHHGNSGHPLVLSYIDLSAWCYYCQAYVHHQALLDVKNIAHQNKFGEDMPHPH

Regarding `CC(C)(C)c1ccc(CN(C(=O)CN(Cc2c(F)c(F)c(F)c(F)c2F)S(=O)(=O)c2ccc(F)cc2)c2ccc(C(=O)NO)cc2)cc1`, the 50% inhibitory concentration (IC50) in [1] was 0.654 µM; in series [2] it was greater than 1 µM; in series [3], 0.636 µM; in [9] it was 4.6 µM; in series [10] it was 3.4 µM; in series [11], 3.9 µM. Moreover, the half-inhibitory concentration (IC50) in series [12] was 3.4 to 4.5 µM; in series [13], 0.5 µM. In addition, the inhibition in [4] is 98%. Further, the result in [5] and in series [6] was Active. The inhibition entry in [7], in [14] and in [15] was “inactive” throughout. For the same compound, the concentration at 120 h in series [8] is 470 nM.
